# Source: ChEMBL document CHEMBL4219038, “1-Thiazol-2-yl-N-3-methyl-1H-pyrozole-5-carboxylic acid derivatives as antitumor agents” (Bioorg Med Chem Lett, 2017)
# The source made the active and inactive calls. No cut-off for these calls is given here.
# Experiments:
# [1] = AUC (0 to infinity) in mouse at 10 mg/kg; format: ADME, organism-based; design: dose 10 mg/kg, time infinity; conditions: in vivo
# [2] = test system: Daudi; experiment: Antiproliferative activity against human Daudi cells; format: functional, cell-based
# [3] = AUC (0 to infinity) in mouse at 100 mg/kg; format: ADME, organism-based; design: dose 100 mg/kg, time infinity; conditions: in vivo
# [4] = Cmax in J:Nu mouse plasma at 30 mg/kg, po qd for 7 days followed by 90 mg/kg, po qd for 5 days from day 8 to 13; format: ADME, organism-based; design: dose 30 mg/kg, route oral
# Method in brief: (§1)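 J:Nu female mice, N = 4 per group, dosed orally once daily at 10, 30 or 60 mpk in 5% NMP, 10% PEG-400, 15% Solutol, 70% D5W. The 30 and 60 mpk groups were raised to 90 and 120 mpk from day 8 to 13.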
# [5] = test system: Mus musculus; experiment: Ratio of Cmax in mouse at 2.5 mg/kg, po to Cmax in mouse at 50 mg/kg, po; format: ADME, organism-based; conditions: in vivo
# [6] = Plasma concentration (7 hrs) in J:Nu mouse at 10 mg/kg, po qd for 7 days measured on day 1; format: ADME, organism-based
# Method in brief: (§2)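 J:Nu female mice, N = 4 per group, dosed orally once daily at 10, 30 or 60 mg/kg in 5% NMP, 10% PEG-400, 15% Solutol, 70% D5W. Blood was sampled every other day, alternating Cmax and predose draws. Plasma concentration was taken 7 h after dosing.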
# [7] = test system: BJAB; experiment: Induction of apoptosis in human BJAB cells by high content cell imaging studies; format: functional, cell-based
# [8] = MRT in mouse at 2.5 mg/kg, po; format: ADME, organism-based; conditions: in vivo
# [9] = test system: Mus musculus; experiment: Ratio of Cmax in mouse at 2.5 mg/kg, po to Cmax in mouse at 100 mg/kg, po; format: ADME, organism-based; conditions: in vivo
# [10] = AUC (0 to infinity) in iv dosed mouse; format: ADME, organism-based; design: time infinity, route intravenous; conditions: in vivo
# [11] = test system: MCF-10A; experiment: Antiproliferative activity against human MCF10A cells; format: cell-based
# [12] = test system: Mus musculus; experiment: Ratio of AUC (0 to infinity) in mouse at 2.5 mg/kg, po to Cmax in mouse at 10 mg/kg, po; format: ADME, organism-based; conditions: in vivo
# [13] = Protein binding in human plasma; format: ADME, cell-free; conditions: read-out: PPB (converted)
# [14] = AUC (0 to infinity) in mouse at 50 mg/kg; format: ADME, organism-based; design: dose 50 mg/kg, time infinity; conditions: in vivo
# [15] = test system: Mus musculus; experiment: Toxicity in J:Nu mouse assessed as induction of changes in critical clinical parameters at 60 mg/kg, po qd for 7 days followed by 120 mg/kg, po qd for 5 days from day 8 to 13; format: organism-based; conditions: in vivo
# Method in brief: (§3)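 In J:Nu female mice (N = 4 per group), dosing was oral once daily at 30 or 60 mg/kg in 5% NMP/10% PEG-400/15% Solutol/70% D5W for 7 days. Doses were then raised to 90 or 120 mg/kg respectively on days 8–13. Clinical signs and body weights were recorded daily. Gross pathology, with spleen and liver weights, was done 48 h after the last dose.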
# [16] = MRT in mouse at 50 mg/kg, po; format: ADME, organism-based; conditions: in vivo
# [17] = AUC (0 to infinity) in J:Nu mouse plasma at 60 mg/kg, po qd for 7 days followed by 120 mg/kg, po qd for 5 days from day 8 to 13; format: ADME, organism-based; design: dose 60 mg/kg, route oral, time infinity; method in brief: as §1
# [18] = test system: Jurkat; experiment: Antiproliferative activity against human Jurkat cells; format: functional, cell-based
# [19] = test system: HCT-116; experiment: Induction of quiescence in human HCT116 cells by high content cell imaging studies; format: functional, cell-based
# [20] = test system: Mus musculus; experiment: Ratio of AUC (0 to infinity) in mouse at 2.5 mg/kg, po to Cmax in mouse at 50 mg/kg, po; format: ADME, organism-based; conditions: in vivo
# [21] = AUC (0 to infinity) in J:Nu mouse plasma at 10 mg/kg, po qd for 7 days; format: ADME, organism-based; design: dose 10 mg/kg, route oral, time infinity; method in brief: as §1
# [22] = Antiproliferative activity against human TC71 cells; format: functional, cell-based; conditions: TC-71
# [23] = test system: SU-DHL10; experiment: Antiproliferative activity against human SU-DHL10 cells; format: functional, cell-based
# [24] = test system: B cell; experiment: Antiproliferative activity against human primary B cells; format: cell-based
# [25] = test system: Mus musculus; experiment: Ratio of AUC (0 to infinity) in mouse at 2.5 mg/kg, po to Cmax in mouse at 100 mg/kg, po; format: ADME, organism-based; conditions: in vivo
# [26] = Initial plasma concentration in iv dosed mouse; format: ADME, organism-based
# [27] = AUC (0 to infinity) in J:Nu mouse plasma at 30 mg/kg, po qd for 7 days followed by 90 mg/kg, po qd for 5 days from day 8 to 13; format: ADME, organism-based; design: dose 30 mg/kg, route oral, time infinity; method in brief: as §1
# [28] = test system: Mus musculus; experiment: Toxicity in J:Nu mouse assessed as induction of changes in critical clinical parameters at 30 mg/kg, po qd for 7 days followed by 90 mg/kg, po qd for 5 days from day 8 to 13; format: organism-based; conditions: in vivo; method in brief: as §3
# [29] = Kinetic solubility of the compound in PBS buffer at pH 7.4; format: physicochemical; conditions: read-out: Kinetic_solubility
# Method in brief: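 Kinetic solubility measured in PBS buffer, pH 7.4.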
# [30] = Cmax in po dosed mouse; format: ADME, organism-based; design: route oral; conditions: in vivo
# [31] = Dose normalized AUC (0 to infinity) in J:Nu mouse plasma at 60 mg/kg, po qd for 7 days followed by 120 mg/kg, po qd for 5 days from day 8 to 13; format: ADME, organism-based; conditions: in vivo; method in brief: as §1
# [32] = Cmax in mouse at 10 mg/kg; format: ADME, organism-based; design: dose 10 mg/kg; conditions: in vivo
# [33] = Plasma concentration (7 hrs) in J:Nu mouse at 60 mg/kg, po qd for 7 days measured on day 5; format: ADME, organism-based; method in brief: as §2
# [34] = test system: HCT-116; experiment: Cell cycle arrest in human HCT116 cells assessed as reduction in cell levels at S-phase at 0.001 to 10 uM after 24 hrs EdU-staining based high content imaging analysis; format: functional
# Method in brief: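 HCT-116 cells plated on poly-lysine-coated plates overnight, then treated 24 h with compound (DMSO stock diluted into McCoy's medium with 10% FBS). EdU labelling of newly synthesized DNA, 4% formaldehyde fixation, then high-content imaging in three fluorescent channels for total cell count, DNA content and S-phase cells. Means of three biological replicates, SEM.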
# [35] = Toxicity in J:Nu mouse assessed as maximum tolerated dose at 10 to 120 mg/kg, po qd for 13 days; format: organism-based; conditions: in vivo
# [36] = Clearance in iv dosed mouse; format: ADME, organism-based; conditions: in vivo
# [37] = Dose normalized Cmax in J:Nu mouse plasma at 30 mg/kg, po qd for 7 days followed by 90 mg/kg, po qd for 5 days from day 8 to 13; format: ADME, organism-based; conditions: in vivo; method in brief: as §1
# [38] = Dose normalized Cmax in J:Nu mouse plasma at 60 mg/kg, po qd for 7 days followed by 120 mg/kg, po qd for 5 days from day 8 to 13; format: ADME, organism-based; conditions: in vivo; method in brief: as §1
# [39] = test system: Mus musculus; experiment: Toxicity in J:Nu mouse assessed as induction of adverse effects at 10 to 120 mg/kg, po qd for 13 days; format: organism-based; conditions: in vivo, 312 h
# Method in brief: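 Oral once-daily dosing of J:Nu female mice (N = 4 per group) at 10, 30 and 60 mg/kg for 7 days. The 30 and 60 mg/kg groups were escalated to 90 and 120 mg/kg on days 8–13. Clinical signs and body weights were recorded every day.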
# [40] = test system: MIA PaCa-2; experiment: Antiproliferative activity against human MIAPaCa2 cells; format: functional, cell-based
# [41] = Cmax in mouse at 50 mg/kg; format: ADME, organism-based; design: dose 50 mg/kg; conditions: in vivo
# [42] = Cmax in mouse at 2.5 mg/kg; format: ADME, organism-based; design: dose 2.5 mg/kg; conditions: in vivo
structure (smiles),measurement,setting,value
Cc1nn(-c2nc(-c3ccc(Cl)c(Cl)c3)c(SC(C)C)s2)c(C(=O)O)c1-c1cc(Cl)cc(Cl)c1,AUC(0-inf),[1],257 µg·h/mL
same,IC50,[2],380 nM
same,AUC(0-inf),[3],2120 µg·h/mL
same,Cmax,[4],134000 ng/mL
same,Ratio,[5],8.8
same,concentration at 7 h,[6],19700 ng/mL
same,Activity,[7],Active
same,MRT,[8],15.1 h
same,Ratio,[9],0.9
same,AUC(0-inf),[10],10.7 µg·h/mL
same,IC50,[11],35000 nM
same,Ratio,[12],10
same,fraction unbound,[13],0.027
same,AUC(0-inf),[14],2250 µg·h/mL
same,Activity,[15],Non-Toxic
same,MRT,[16],9.3 h
same,AUC(0-inf),[17],1540 µg·h/mL
same,IC50,[18],500 nM
same,Activity,[19],Active
same,Ratio,[20],8.7
same,AUC(0-inf),[21],330 µg·h/mL
same,IC50,[22],290 nM
same,IC50,[23],430 nM
same,IC50,[24],> 40000 nM
same,Ratio,[25],1.4
same,C0,[26],3190 ng/mL
same,AUC(0-inf),[27],1490 µg·h/mL
same,Activity,[28],Non-Toxic
same,solubility kinetic,[29],40.2 µM
same,Cmax,[30],1320 ng/mL
same,AUC/dose,[31],12800 ng·kg·h/mL/mg
same,Cmax,[32],15700 ng/mL
same,concentration at 7 h,[33],79800 ng/mL
same,Activity,[34],Active
same,MTD at 312 h,[35],90 mg/kg
same,clearance,[36],0.8 mL/min/kg
same,Cmax/dose,[37],1494.3 ng/mL
same,Cmax/dose,[38],1066.5 ng/mL
same,Activity,[39],Non-Toxic
same,IC50,[40],320 nM
same,Cmax,[41],138000 ng/mL
same,Cmax,[42],1320 ng/mL
